# According to ChEMBL document CHEMBL1932995, “Synthesis of 5-aryl-1,4-benzodiazepine derivatives attached in resorcinaren-PAMAM dendrimers and their anti-cancer activity” (Bioorg Med Chem, 2012):
# The source made the active and inactive calls. The calls are words filed in the database; no cut-off is given here.
# Columns and labels:
# U-251 = assay: Growth inhibition of human U251 cells at 50 uM after 48 hrs by SRB assay; format: functional; details: for inhibition of growth at 50 µM: U-251, 48 h, read-out: GI
# Procedure, shortened: (§1)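 Cell lines obtained from NCI, grown in RPMI-1640 with 10% fetal bovine serum, 2 mM glutamine, penicillin G, streptomycin, amphotericin B and 1% non-essential amino acids, at 37 °C, humidified 5% CO2. Cell viability above 95% by trypan blue. Compounds tested in DMSO. Growth read by sulforhodamine B protein staining in microculture per NCI protocol, reported as % inhibition.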
# PC-3 = assay: Growth inhibition of human PC3 cells at 50 uM after 48 hrs by SRB assay; format: functional; details: for inhibition of growth at 50 µM: PC-3, 48 h, read-out: GI; procedure, shortened: as §1
# K562 = assay: Growth inhibition of human K562 cells at 50 uM after 48 hrs by SRB assay; format: functional; details: for inhibition of growth at 50 µM: K562, 48 h, read-out: GI; procedure, shortened: as §1
# HCT-15 [1] = assay: Growth inhibition of human HCT15 cells at 50 uM after 48 hrs by SRB assay; format: functional; details: for inhibition of growth at 50 µM: HCT-15, 48 h, read-out: GI; procedure, shortened: as §1
# MCF7 = assay: Growth inhibition of human MCF7 cells at 50 uM after 48 hrs by SRB assay; format: functional; details: for inhibition of growth at 50 µM: MCF7, 48 h, read-out: GI; procedure, shortened: as §1
# SK-LU-1 [2] = assay: Growth inhibition of human SKLU1 cells at 50 uM after 48 hrs by SRB assay; format: functional; details: for inhibition of growth at 50 µM: SK-LU-1, 48 h, read-out: GI; procedure, shortened: as §1
# HCT-15 [3] = assay: Anticancer activity against human HCT15 cells after 48 hrs by SRB assay; format: functional, cell-based
# SK-LU-1 [4] = assay: Anticancer activity against human SKLU1 cells after 48 hrs by SRB assay; format: functional, cell-based
Structure (SMILES),inhibition of growth at 50 µM (U-251) [%],inhibition of growth at 50 µM (PC-3) [%],inhibition of growth at 50 µM (K562) [%],inhibition of growth at 50 µM (HCT-15 [1]) [%],inhibition of growth at 50 µM (MCF7) [%],inhibition of growth at 50 µM (SK-LU-1 [2]) [%],growth inhibition (GI) (PC-3),growth inhibition (GI) (MCF7),IC50 (HCT-15 [3]),IC50 (SK-LU-1 [4]),growth inhibition (GI) (U-251),growth inhibition (GI) (K562),growth inhibition (GI) (HCT-15 [1]),growth inhibition (GI) (SK-LU-1 [2])
COC(=O)CN1C(=O)CN=C(c2ccccc2)c2cc([N+](=O)[O-])ccc21,33.7,22.3,30.6,25.2,22.2,27.5,,,,,,,,
COC(=O)CN1C(=O)CN=C(c2ccccc2F)c2cc(Cl)ccc21,20.7,22.4,27.2,26,24.5,19.8,,,,,,,,
CCCCCCCCCCCC1c2cc(c(OCC(=O)NCCN)cc2OCC(=O)NCCN)C(CCCCCCCCCCC)c2cc(c(OCC(=O)NCCN)cc2OCC(=O)NCCN)C(CCCCCCCCCCC)c2cc(c(OCC(=O)NCCN)cc2OCC(=O)NCCN)C(CCCCCCCCCCC)c2cc1c(OCC(=O)NCCN)cc2OCC(=O)NCCN (configuration not stated),18.1,,11.2,31.5,,16.2,Active,Active,Active,Active,,,,
NCCNC(=O)CCN(CCNC(=O)COc1cc(OCC(=O)NCCN(CCC(=O)NCCN)CCC(=O)NCCN)c2cc1C(CCc1ccccc1)c1cc(c(OCC(=O)NCCN(CCC(=O)NCCN)CCC(=O)NCCN)cc1OCC(=O)NCCN(CCC(=O)NCCN)CCC(=O)NCCN)C(CCc1ccccc1)c1cc(c(OCC(=O)NCCN(CCC(=O)NCCN)CCC(=O)NCCN)cc1OCC(=O)NCCN(CCC(=O)NCCN)CCC(=O)NCCN)C(CCc1ccccc1)c1cc(c(OCC(=O)NCCN(CCC(=O)NCCN)CCC(=O)NCCN)cc1OCC(=O)NCCN(CCC(=O)NCCN)CCC(=O)NCCN)C2CCc1ccccc1)CCC(=O)NCCN (configuration not stated),,,,,,,Active,Active,Active,Active,Active,Active,Active,Active
NCCNC(=O)COc1cc(OCC(=O)NCCN)c2cc1C(CCc1ccccc1)c1cc(c(OCC(=O)NCCN)cc1OCC(=O)NCCN)C(CCc1ccccc1)c1cc(c(OCC(=O)NCCN)cc1OCC(=O)NCCN)C(CCc1ccccc1)c1cc(c(OCC(=O)NCCN)cc1OCC(=O)NCCN)C2CCc1ccccc1 (configuration not stated),37,29,35.3,34.9,33.2,30.9,,,,,,,,
CCCCCCCCCCCC1c2cc(c(OCC(=O)NCCN(CCC(=O)NCCN)CCC(=O)NCCN)cc2OCC(=O)NCCN(CCC(=O)NCCN)CCC(=O)NCCN)C(CCCCCCCCCCC)c2cc(c(OCC(=O)NCCN(CCC(=O)NCCN)CCC(=O)NCCN)cc2OCC(=O)NCCN(CCC(=O)NCCN)CCC(=O)NCCN)C(CCCCCCCCCCC)c2cc(c(OCC(=O)NCCN(CCC(=O)NCCN)CCC(=O)NCCN)cc2OCC(=O)NCCN(CCC(=O)NCCN)CCC(=O)NCCN)C(CCCCCCCCCCC)c2cc1c(OCC(=O)NCCN(CCC(=O)NCCN)CCC(=O)NCCN)cc2OCC(=O)NCCN(CCC(=O)NCCN)CCC(=O)NCCN (configuration not stated),56.5,38.5,100,91.3,92,100,,,,,,,,
COC(=O)CN1C(=O)CN=C(c2ccccc2Cl)c2cc(Cl)ccc21,18.6,12.8,15.9,12.9,11.8,12.5,,,Active,Active,,,,
Oc1cc(O)c2cc1C(CCc1ccccc1)c1cc(c(O)cc1O)C(CCc1ccccc1)c1cc(c(O)cc1O)C(CCc1ccccc1)c1cc(c(O)cc1O)C2CCc1ccccc1 (configuration not stated),47.6,5.4,60.8,14.7,21.5,14.8,,,,,,,,
COC(=O)CN1C(=O)CN=C(c2ccccc2)c2cc(Cl)ccc21,11.7,12.3,19.7,12,19.3,13.2,,,Active,Active,,,,
